Laboratory results published in ChEMBL document CHEMBL1955716, “Synthesis and evaluation of CS-2100, a potent, orally active and S1P(3)- sparing S1P(1) agonist” (Eur J Med Chem, 2012).
Each block holds one compound with its values, some of them ahead of it. Activity calls are given as the source filed them. The rule behind the calls is not given here.

Experiments:
[1] = species: Rattus norvegicus; test: Selectivity ratio of EC50 for rat S1P3 receptor to EC50 for rat S1P1 receptor
Summary of the method: (§1)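 Membranes from CHO cells expressing rat or human S1P1 or S1P3, homogenized in 5 mM Tris–HCl pH 7.4, 0.25 M sucrose, 1 mM EDTA, 1 mM EGTA and spun at 100,000 × g for 60 min at 4 °C. Serial compound dilutions added to 1–10 µg protein/well, and [35S]GTPγS binding measured. EC50 is the midpoint between vehicle binding ratio and maximal response. Selectivity is the S1P3/S1P1 EC50 ratio.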

[2] = species: Homo sapiens; test: Selectivity ratio of EC50 for human S1P3 receptor to EC50 for human S1P1 receptor; summary of the method: as §1
[3] = Agonist activity at rat S1P3 receptor expressed in CHO-K1 cells assessed as induction of GTPgammaS binding; assay type: cell-based; summary of the method: as §1
[4] = Metabolic stability in liver microsomes assessed as degradation of 1,2,4-oxadiazole ring; assay type: ADME, Microsome
[5] = test system: Rattus norvegicus; test: Immunomodulatory activity in Lewis rat assessed as decrease in peripheral blood lymphocyte numbers at 0.1 to 1 mg/kg, po after 24 to 48 hrs; assay type: functional, organism-based
Summary of the method: (§2)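 Male Lewis rats, 5 weeks old, 5 per group. Single oral dose (0.1 or 1 mg/kg) suspended in 1% w/v methyl cellulose #400 at 5 ml/kg; vehicle controls. Postcaval vein blood taken under ether anesthesia at 0.5–48 h into EDTA tubes. Absolute lymphocytes counted on a full blood count analyzer, expressed relative to vehicle control, mean ± SE.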

[6] = Metabolic stability in liver microsomes assessed as 4-PBA level; assay type: ADME, Microsome
[7] = Tmax in Lewis rat at 1 mg/kg, po; assay type: ADME, organism-based; set-up: dose 1 mg/kg, route oral; settings: in vivo
Summary of the method: (§3)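 Male Lewis rats given a single oral dose (0.1 or 1 mg/kg) suspended in 1% methyl cellulose; plasma taken from the blood samples of the lymphocyte-count study, 5 rats per time point up to 72 h. Drug quantified by LC–MS/MS after solid-phase extraction on a C18 column. Noncompartmental parameters calculated from mean concentrations.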

[8] = Cmax in C57BL/6J mouse at 1 mg/kg, po; assay type: ADME, organism-based; set-up: dose 1 mg/kg, route oral; settings: in vivo
Summary of the method: (§4)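 Male C57BL/6J mice given 1 mg/kg orally at 5 ml/kg as a solution in dimethyl acetamide/25% Purebright/water (1/8/1). Plasma assayed by LC–MS/MS after solid-phase extraction, 5 animals per time point. Noncompartmental analysis performed on mean concentrations.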

[9] = target: Sphingosine 1-phosphate receptor 3 (Homo sapiens, UniProt Q99500); test: Agonist activity at human S1P3 receptor expressed in CHO-K1 cells assessed as induction of GTPgammaS binding; assay type: functional, cell-based; summary of the method: as §1
[10] = test system: Mus musculus; test: Antimultiple sclerosis activity in C57BL/6J mouse assessed as reduction of experimental autoimmune encephalomyelitis score at 1 mg/kg, po qd for 23 days; assay type: functional, organism-based; set-up: dose 1 mg/kg
[11] = test system: Rattus norvegicus; test: Immunomodulatory activity in Lewis rat assessed as decrease in peripheral blood lymphocyte numbers at 1 mg/kg, po after 8 hrs relative to control; assay type: functional; set-up: scale not given: the % may be the effect or the level left; summary of the method: as §2
[12] = Terminal half life in Lewis rat at 0.1 mg/kg, po; assay type: ADME, organism-based; set-up: dose 0.1 mg/kg, route oral; settings: in vivo, read-out: beta t1/2 (converted); summary of the method: as §3
[13] = target: Sphingosine 1-phosphate receptor 5 (Homo sapiens, UniProt Q9H228); test: Agonist activity at human S1P5 receptor; assay type: functional
[14] = Cmax in Lewis rat at 0.1 mg/kg, po; assay type: ADME, organism-based; set-up: dose 0.1 mg/kg, route oral; settings: in vivo; summary of the method: as §3
[15] = test system: Rattus norvegicus; test: Antiarthritic activity in po dosed Lewis rat assessed as reduction of adjuvant-induced right hind foot volume administered as qd for 18 days; assay type: functional; settings: 432 h, read-out: ID50 (the source's name)
Summary of the method: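 Lewis rats injected intradermally with adjuvant (0.05 ml) in the right hind footpad. Oral dosing at 0.1, 0.3, 1 or 3 mg/kg in 1% methyl cellulose, 5 ml/kg, once daily from Day 0 for 18 days; uninjected normal group. Right foot volume measured by plethysmometer on Days 0–18. % inhibition computed against control and normal, and ID50 taken by least-squares regression of % inhibition against log dose at Day 18.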

[16] = target: T1, Sphingosine 1-phosphate receptor 4 (Homo sapiens, UniProt O95977); test: Agonist activity at human S1P4 receptor; assay type: functional
T1 sequence (O95977 whole entry): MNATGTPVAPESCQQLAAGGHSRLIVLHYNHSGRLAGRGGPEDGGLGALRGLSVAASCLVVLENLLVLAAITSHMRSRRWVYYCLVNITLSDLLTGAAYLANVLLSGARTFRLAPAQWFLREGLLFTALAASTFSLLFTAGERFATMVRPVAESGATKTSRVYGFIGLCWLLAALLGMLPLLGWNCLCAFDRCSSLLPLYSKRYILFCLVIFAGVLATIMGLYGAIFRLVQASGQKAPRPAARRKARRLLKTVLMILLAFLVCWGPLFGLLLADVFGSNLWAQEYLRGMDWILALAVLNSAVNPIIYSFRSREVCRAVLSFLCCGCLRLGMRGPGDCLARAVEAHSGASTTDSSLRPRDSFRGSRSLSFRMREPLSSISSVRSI

[17] = test system: Rhesus monkey; test: Drug metabolism in po dosed monkey plasma assessed as 4-PBA level; assay type: ADME, organism-based, Macaca mulatta; settings: in vivo
[18] = AUC (0 to 72 hrs) in Lewis rat at 1 mg/kg, po; assay type: ADME, organism-based; set-up: time < 72 hr, dose 1 mg/kg, route oral; settings: plasma; summary of the method: as §3
[19] = Terminal half life in C57BL/6J mouse at 1 mg/kg, po; assay type: ADME, organism-based; set-up: dose 1 mg/kg, route oral; settings: in vivo, read-out: beta t1/2 (converted); summary of the method: as §4
[20] = test system: Rattus norvegicus; test: Drug metabolism in po dosed rat plasma assessed as 4-PBA level; assay type: ADME, organism-based; settings: in vivo
[21] = target: Sphingosine 1-phosphate receptor 1 (Rattus norvegicus, UniProt P48303); test: Agonist activity at rat S1P1 receptor expressed in CHO-K1 cells assessed as induction of GTPgammaS binding; assay type: functional, cell-based; summary of the method: as §1
[22] = AUC (0 to 72 hrs) in Lewis rat at 0.1 mg/kg, po; assay type: ADME, organism-based; set-up: time < 72 hr, dose 0.1 mg/kg, route oral; settings: plasma; summary of the method: as §3
[23] = Cmax in Lewis rat at 1 mg/kg, po; assay type: ADME, organism-based; set-up: dose 1 mg/kg, route oral; settings: in vivo; summary of the method: as §3
[24] = AUC (0 to 72 hrs) in C57BL/6J mouse at 1 mg/kg, po; assay type: ADME, organism-based; set-up: time < 72 hr, dose 1 mg/kg, route oral; settings: plasma; summary of the method: as §4
[25] = Tmax in Lewis rat at 0.1 mg/kg, po; assay type: ADME, organism-based; set-up: dose 0.1 mg/kg, route oral; settings: in vivo; summary of the method: as §3
[26] = test system: Mus musculus; test: Antimultiple sclerosis activity in C57BL/6J mouse assessed as reduction of experimental autoimmune encephalomyelitis score at 0.3 mg/kg, po qd for 23 days; assay type: functional, organism-based; set-up: dose 0.3 mg/kg
[27] = Tmax in C57BL/6J mouse at 1 mg/kg, po; assay type: ADME, organism-based; set-up: dose 1 mg/kg, route oral; settings: in vivo; summary of the method: as §4
[28] = test system: Rattus norvegicus; test: Immunomodulatory activity in Lewis rat assessed as decrease in peripheral blood lymphocyte numbers at 0.1 mg/kg, po after 8 hrs relative to control; assay type: functional; set-up: scale not given: the % may be the effect or the level left; summary of the method: as §2
[29] = Terminal half life in Lewis rat at 1 mg/kg, po; assay type: ADME, organism-based; set-up: dose 1 mg/kg, route oral; settings: in vivo, read-out: beta t1/2 (converted); summary of the method: as §3

Sequence of Sphingosine 1-phosphate receptor 3 (Q99500 whole entry): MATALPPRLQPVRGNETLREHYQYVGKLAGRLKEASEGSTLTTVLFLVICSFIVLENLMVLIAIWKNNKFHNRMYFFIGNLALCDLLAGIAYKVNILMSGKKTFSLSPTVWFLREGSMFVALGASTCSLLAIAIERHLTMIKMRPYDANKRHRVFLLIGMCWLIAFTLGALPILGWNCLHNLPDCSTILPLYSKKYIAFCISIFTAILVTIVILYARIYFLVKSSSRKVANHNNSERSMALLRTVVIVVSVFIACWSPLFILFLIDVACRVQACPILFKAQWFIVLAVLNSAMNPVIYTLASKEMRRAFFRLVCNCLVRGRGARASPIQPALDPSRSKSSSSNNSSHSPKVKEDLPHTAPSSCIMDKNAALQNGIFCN
Sequence of Sphingosine 1-phosphate receptor 5 (Q9H228 whole entry): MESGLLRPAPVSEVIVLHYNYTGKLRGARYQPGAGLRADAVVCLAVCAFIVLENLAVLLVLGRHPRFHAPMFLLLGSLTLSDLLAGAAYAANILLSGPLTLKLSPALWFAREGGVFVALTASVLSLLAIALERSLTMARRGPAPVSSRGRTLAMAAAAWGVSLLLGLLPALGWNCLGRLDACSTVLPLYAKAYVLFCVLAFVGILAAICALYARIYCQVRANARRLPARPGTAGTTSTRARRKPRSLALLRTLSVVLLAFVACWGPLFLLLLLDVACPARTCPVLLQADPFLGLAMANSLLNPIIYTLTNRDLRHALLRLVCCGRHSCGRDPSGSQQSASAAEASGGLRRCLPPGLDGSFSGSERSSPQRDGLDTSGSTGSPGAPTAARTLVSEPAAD
Sequence of Sphingosine 1-phosphate receptor 1 (P48303 whole entry): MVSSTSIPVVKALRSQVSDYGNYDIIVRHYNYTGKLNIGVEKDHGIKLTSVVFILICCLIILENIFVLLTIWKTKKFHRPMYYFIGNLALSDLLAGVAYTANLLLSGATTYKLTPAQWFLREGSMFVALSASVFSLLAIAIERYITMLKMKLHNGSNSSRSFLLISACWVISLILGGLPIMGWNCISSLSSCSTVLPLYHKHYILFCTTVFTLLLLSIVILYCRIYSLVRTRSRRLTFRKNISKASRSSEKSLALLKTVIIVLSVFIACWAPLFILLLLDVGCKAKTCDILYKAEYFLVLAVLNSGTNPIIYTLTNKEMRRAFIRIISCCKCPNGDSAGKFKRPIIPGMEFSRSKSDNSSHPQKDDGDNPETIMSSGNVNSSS

- Ratio EC50 [1]: 100
- Ratio EC50 [2]: 320
- EC50 [3]: 0.2 µM
SMILES: Cc1ccc(CCCC(=O)c2ccc(CC[C@@](C)(N)COP(=O)(O)O)n2C)cc1

- Ratio EC50 [2]: > 5000
- Stability [4]: Stable
- Stability [6]: Stable
- Tmax [7]: 4 h
- Cmax [8]: 135 ng/mL
- EC50 [9]: > 20 µM
- half-life [12]: 12.4 h
- EC50 [3]: 7.4 µM
- EC50 [13]: 0.017 µM
- Cmax [14]: 17.4 ng/mL
- EC50 [16]: 0.058 µM
- Drug metabolism [17]: Active
- AUC(0-t) at 72 h [18]: 2670 ng·h/mL
- half-life [19]: 13.9 h
- Drug metabolism [20]: Active
- EC50 [21]: 0.0015 µM
- AUC(0-t) at 72 h [22]: 268 ng·h/mL
- Cmax [23]: 186 ng/mL
- AUC(0-t) at 72 h [24]: 1540 ng·h/mL
- Tmax [25]: 4 h
- Tmax [27]: 2 h
- half-life [29]: 8.73 h
SMILES: CCc1cc(CN2CC(C(=O)O)C2)sc1-c1noc(-c2ccc(Oc3ccccc3)cc2)n1
- Activity [5]: inactive
- Activity [10]: Active
- Activity [11]: 11%
- ED50 [15]: 0.44 mg/kg
- Activity [26]: Active
- Activity [28]: 27%

- EC50 [3]: 0.0013 µM
SMILES: CCCCCCCCc1ccc(CC[C@](N)(CO)COP(=O)(O)O)cc1 [FTY720-P]
